From ChEMBL document CHEMBL5257120 (Bioorg Med Chem, 2023)
Activity calls are given as the source filed them. No cut-off for these calls is given here.

Legend:
[1] = Toxicity in Swiss albino mouse assessed as morbidity at 5 to 1000 mg/kg, po administered for 7 days; type: organism-based; settings: in vivo, 168 h, dose 5-1000 mg/kg, time 7 day
[2] = Hepatotoxicity in Swiss albino mouse assessed as alkaline phosphatase level at 300 mg/kg, po administered for 7 days (reference value: 260.10 +/- 26.76 U/L); type: toxicity, organism-based; settings: in vivo, 168 h, time 7 day
In short: (§1)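 Single acute oral dose (5, 50, 300 or 1000 mg/kg) given to Swiss albino mice, n = 6, with 7-day observation. At the end, haematological and serum biochemical parameters were measured. Compared with untreated controls; mean ± SE, ANOVA, p < 0.05.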

[3] = Antiinflammatory activity in mouse peritoneal macrophage assessed as inhibition of LPS-induced IL6 production at 1 ug/ml relative to control; type: functional; set-up: scale not given: the % may be the effect or the level left; settings: dose 1 µg/ml
[4] = Hepatotoxicity in Swiss albino mouse assessed as SGPT level at 300 mg/kg, po administered for 7 days (reference value: 17.01 +/- 2.33 U/L); type: toxicity, organism-based; settings: in vivo, 168 h, time 7 day; in short: as §1
[5] = Antiinflammatory activity in mouse peritoneal macrophage assessed as reduction in LPS-induced TNFalpha production at 10 ug/ml; type: functional; settings: dose 10 µg/ml
Tubulin (Homo sapiens) = Tubulin (Homo sapiens) (UniProt P68371+Q9H4B7+P0DPH7+P68366+Q13509+Q71U36+P04350+Q3ZCM7+P07437+P68363+Q9BQE3+Q6PEY2+Q13885+Q9BVA1+Q9BUF5); test: Induction of microtubule stabilization (unknown origin) at 0.2 to 5 uM; type: protein-complex assay; settings: dose 0.2-5 µM
[6] = Hepatotoxicity in Swiss albino mouse assessed as serum protein level at 300 mg/kg, po administered for 7 days (reference value: 5.73 +/- 0.21 mg/ml); type: toxicity, organism-based; settings: in vivo, 168 h, time 7 day; in short: as §1
[7] = Antiinflammatory activity in mouse peritoneal macrophage assessed as inhibition of LPS-induced IL6 production at 10 ug/ml relative to control; type: functional; set-up: scale not given: the % may be the effect or the level left; settings: dose 10 µg/ml
[8] = Hepatotoxicity in Swiss albino mouse assessed as serum protein level at 1000 mg/kg, po administered for 7 days (reference value: 5.73 +/- 0.21 mg/ml); type: toxicity, organism-based; settings: in vivo, 168 h, time 7 day; in short: as §1
[9] = Toxicity in Swiss albino mouse assessed as behavioural changes at 5 to 1000 mg/kg, po administered for 7 days; type: organism-based; settings: in vivo, 168 h, dose 5-1000 mg/kg, time 7 day
[10] = Toxicity in Swiss albino mouse assessed as change in body weight at 5 mg/kg, po administered for 7 days (reference value: 29.35 +/- 0.57 g); type: organism-based; settings: in vivo, 168 h, time 7 day
[11] = Hepatotoxicity in Swiss albino mouse assessed as albumin level at 5 mg/kg, po administered for 7 days (reference value: 4.12 +/- 0.17 g/dl); type: toxicity, organism-based; settings: in vivo, 168 h, time 7 day; in short: as §1
[12] = Toxicity in Swiss albino mouse assessed as change in absolute heart weight at 5 to 1000 mg/kg, po administered for 7 days; type: organism-based; settings: in vivo, 168 h, dose 5-1000 mg/kg, time 7 day
[13] = Selectivity index, ratio of IC50 for african green monkey Vero cells to IC50 for human K562 cells; type: toxicity; settings: Vero cells versus K562 cells, read-out: Ratio IC50
[14] = Toxicity in Swiss albino mouse assessed as change in relative spleen weight at 5 to 1000 mg/kg, po administered for 7 days; type: organism-based; settings: in vivo, 168 h, dose 5-1000 mg/kg, time 7 day
[15] = Hepatotoxicity in Swiss albino mouse assessed as SGPT level at 1000 mg/kg, po administered for 7 days (reference value: 17.01 +/- 2.33 U/L); type: toxicity, organism-based; settings: in vivo, 168 h, time 7 day; in short: as §1
[16] = Toxicity in Swiss albino mouse assessed as triglyceride level at 5 mg/kg, po administered for 7 days (reference value: 136.88 +/- 3.12 mg/dl); type: organism-based; settings: in vivo, 168 h, time 7 day
[17] = Hepatotoxicity in Swiss albino mouse assessed as albumin level at 300 mg/kg, po administered for 7 days (reference value: 4.12 +/- 0.17 g/dl); type: toxicity, organism-based; settings: in vivo, 168 h, time 7 day; in short: as §1
[18] = Toxicity in Swiss albino mouse assessed as change in absolute spleen weight at 5 to 1000 mg/kg, po administered for 7 days; type: organism-based; settings: in vivo, 168 h, dose 5-1000 mg/kg, time 7 day
[19] = Antiinflammatory activity in mouse peritoneal macrophage assessed as inhibition of LPS-induced TNFalpha production at 1 ug/ml relative to control; type: functional; set-up: scale not given: the % may be the effect or the level left; settings: dose 1 µg/ml
[20] = Toxicity in Swiss albino mouse assessed as RBC level at 300 mg/kg, po administered for 7 days (reference value: 7.13 +/- 0.40 million/mm3); type: organism-based, Erythrocyte; settings: in vivo, 168 h, time 7 day; in short: as §1
[21] = Hepatotoxicity in Swiss albino mouse assessed as SGOT level at 50 mg/kg, po administered for 7 days (reference value: 31.51 +/- 6.31 U/L); type: toxicity, organism-based; settings: in vivo, 168 h, time 7 day; in short: as §1
[22] = Toxicity in Swiss albino mouse assessed as triglyceride level at 300 mg/kg, po administered for 7 days (reference value: 136.88 +/- 3.12 mg/dl); type: organism-based; settings: in vivo, 168 h, time 7 day
MDA-MB-231 = test: Cytotoxicity against human MDA-MB-231 cells incubated for 72 hrs by Sulphorhodamine assay; type: functional, cell-based; settings: MDA-MB-231, 72 h
[23] = Toxicity in Swiss albino mouse assessed as cholesterol level at 300 mg/kg, po administered for 7 days (reference value: 140.17 +/- 3.76 mg/dl); type: organism-based; settings: in vivo, 168 h, time 7 day
[24] = Toxicity in Swiss albino mouse assessed as cholesterol level at 1000 mg/kg, po administered for 7 days (reference value: 140.17 +/- 3.76 mg/dl); type: organism-based; settings: in vivo, 168 h, time 7 day
[25] = Toxicity in Swiss albino mouse assessed as triglyceride level at 1000 mg/kg, po administered for 7 days (reference value: 136.88 +/- 3.12 mg/dl); type: organism-based; settings: in vivo, 168 h, time 7 day
[26] = Toxicity in Swiss albino mouse assessed as change in absolute liver weight at 5 to 1000 mg/kg, po administered for 7 days; type: organism-based; settings: in vivo, 168 h, dose 5-1000 mg/kg, time 7 day
Homo sapiens = organism: Homo sapiens; test: Selectivity ratio, ratio of inhibition of HDAC in human HeLa nuclear extract assessed as residual activity to inhibition of human recombinant HDAC6 assessed as residual activity
In short: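 Compounds at 20 μM tested by fluorometric assay on HeLa nuclear extract (class I/II HDACs) and on human recombinant HDAC6. Residual activity is expressed relative to untreated control. Selectivity is the ratio of PanHDAC to HDAC6 residual activity: ≥7 high, 2.5–6.9 moderate, <2.5 low.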

[27] = Antiinflammatory activity in mouse peritoneal macrophage assessed as reduction in LPS-induced TNFalpha production at 1 ug/ml; type: functional; settings: dose 1 µg/ml
[28] = Toxicity in Swiss albino mouse assessed as cholesterol level at 50 mg/kg, po administered for 7 days (reference value: 140.17 +/- 3.76 mg/dl); type: organism-based; settings: in vivo, 168 h, time 7 day
[29] = Antiinflammatory activity in mouse peritoneal macrophage assessed as reduction in LPS-induced IL6 production at 10 ug/ml; type: functional; settings: dose 10 µg/ml
[30] = Toxicity in Swiss albino mouse assessed as RBC level at 1000 mg/kg, po administered for 7 days (reference value: 7.13 +/- 0.40 million/mm3); type: organism-based, Erythrocyte; settings: in vivo, 168 h, time 7 day; in short: as §1
[31] = Toxicity in Swiss albino mouse assessed as haemoglobin level at 1000 mg/kg, po administered for 7 days (reference value: 15.66 +/- 0.80 g/dl); type: organism-based; settings: in vivo, 168 h, time 7 day
[32] = Hepatotoxicity in Swiss albino mouse assessed as albumin level at 1000 mg/kg, po administered for 7 days (reference value: 4.12 +/- 0.17 g/dl); type: toxicity, organism-based; settings: in vivo, 168 h, time 7 day; in short: as §1

COc1cc(C2/C(=C/c3ccc(/C=C/C(=O)NO)cc3)C(=O)c3cc(OC)c(OC)c(OC)c32)cc(OC)c1OC (stereo not given)
Activity [1]: Non-Toxic
Activity [2]: 238.88 U/L
Activity [3]: 13.14%
Activity [4]: 17.95 U/L
Activity [5]: 872.08 pg/mL
Activity (Tubulin (Homo sapiens)): Active
Activity [6]: 5.45 mg/mL
Activity [7]: 27.01%
Activity [8]: 5.87 mg/mL
Activity [9]: Non-Toxic
Activity [10]: 28.17 g
Activity [11]: 4.34 g/dL
Activity [12]: Non-Toxic
selectivity ratio [13]: 30.7
Activity [14]: Non-Toxic
Activity [15]: 22.91 U/L
Activity [16]: 146.79 mg/dL
Activity [17]: 4.46 g/dL
Activity [18]: Non-Toxic
Activity [19]: 17.28%
Activity [20]: 8.48 million/mm3
Activity [21]: 33.67 U/L
Activity [22]: 127.18 mg/dL
IC50 (MDA-MB-231): 360 nM
Activity [23]: 157.14 mg/dL
Activity [24]: 157.22 mg/dL
Activity [25]: 130.21 mg/dL
Activity [26]: Non-Toxic
Ratio (Homo sapiens): < 0.5
Activity [27]: 1019.21 pg/mL
Activity [28]: 157.99 mg/dL
Activity [29]: 2199.42 pg/mL
Activity [30]: 8.53 million/mm3
Activity [31]: 16.73 g/dL
Activity [32]: 4.53 g/dL
